Here are results for 37 molecules from ChEMBL document CHEMBL5338721, “Alkyl-substituted N-methylaryl-N'-aryl-4-aminobenzamides: A new series of small molecule inhibitors for Wip1 phosphatase” (Eur J Med Chem, 2022).

Activity calls are given as the source filed them. No cut-off for these calls is given here.

For the first experiment, the target named is T1, Protein phosphatase 1D (Homo sapiens, UniProt O15297).
T1 sequence (O15297 whole entry): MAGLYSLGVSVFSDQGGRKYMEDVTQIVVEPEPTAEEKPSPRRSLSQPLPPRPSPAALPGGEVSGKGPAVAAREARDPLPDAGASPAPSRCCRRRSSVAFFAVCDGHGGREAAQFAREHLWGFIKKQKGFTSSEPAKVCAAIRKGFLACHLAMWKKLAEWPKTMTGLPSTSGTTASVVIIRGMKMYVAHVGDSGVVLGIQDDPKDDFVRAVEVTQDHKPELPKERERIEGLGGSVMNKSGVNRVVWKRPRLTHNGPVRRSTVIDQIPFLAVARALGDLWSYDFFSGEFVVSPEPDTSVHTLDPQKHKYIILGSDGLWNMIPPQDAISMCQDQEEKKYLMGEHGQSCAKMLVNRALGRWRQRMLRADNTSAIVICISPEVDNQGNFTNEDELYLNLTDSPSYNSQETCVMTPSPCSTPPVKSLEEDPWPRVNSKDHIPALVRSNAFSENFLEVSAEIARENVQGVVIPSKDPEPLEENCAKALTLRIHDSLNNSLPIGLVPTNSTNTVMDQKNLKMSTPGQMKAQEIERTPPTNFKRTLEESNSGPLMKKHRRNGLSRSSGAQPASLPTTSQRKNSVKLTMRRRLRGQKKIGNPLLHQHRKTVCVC
As to the kind of experiment: Inhibition of recombinant human Wip1 (1 to 420 residues) using human ATM phosphopeptide (AFEEG-pS-QSTTIGY) as substrate incubated for 7 mins by Bio-mol green assay. The essentials: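 Released phosphate read by Biomol Green against phosphate standard curve; normalized to no-inhibitor (100%) and no-enzyme (0%). Screen at 100 μM; 9–10-point dose-response in triplicate, logistic fit for IC50 and Hill coefficient.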
Turning to `O=C(Nc1cccc(Cl)c1)c1cccc(CNc2ccc(C(=O)Nc3cccc(O)c3)cc2CCC2CCCCC2)c1`, the half-maximal inhibitory concentration (IC50) turned out to be 1600 µM.

`O=C(Nc1cccc(Cl)c1)c1cccc(C(=O)Nc2ccc(C(=O)Nc3cccc(OP(=O)(O)O)c3)cc2CC2CCCCC2)c1`: the concentration for half-maximal inhibition (IC50) is 7.3 µM.

Regarding `O=C(Nc1cccc(Cl)c1)c1cccc(CNc2ccc(C(=O)Nc3cccc(OP(=O)(O)O)c3)cc2C2CC3CCC2C3)c1` (stereo not given), the IC50 was 24.7 µM.

For the molecule `O=C(Nc1cccc(Cl)c1)c1cccc(CNc2ccc(C(=O)Nc3cccc(OP(=O)(O)O)c3)cc2CCC2CCCCC2)c1`, the half-maximal inhibitory concentration (IC50) was 32.7 µM.

`COC(=O)c1ccc(NCc2cccc(C(=O)O)c2)c(CC2CCCCC2)c1`: the IC50 was found to be 54.1 µM.

Take `COc1cc(OC)cc(-c2ccc(CNc3ccc(C(=O)Nc4cccc(OP(=O)(O)O)c4)cc3CC3CCCCC3)cc2)c1`: the half-inhibitory concentration (IC50) worked out at 18 µM.

As to `O=C(Nc1cccc(OP(=O)(O)O)c1)c1ccc(NCc2cccnc2)c(CC2CCCCC2)c1`, the concentration for half-maximal inhibition (IC50) worked out at 105 µM.

For the molecule `COC(=O)c1ccc(NCc2cccc(C(=O)O)c2)c(CCC2CCCCC2)c1`, the 50% inhibitory concentration (IC50) turned out to be 48.4 µM.

As to `COc1ccc(CNc2ccc(C(=O)Nc3cccc(OP(=O)(O)O)c3)cc2CC2CCCCC2)cc1`, the 50% inhibitory concentration (IC50) was 37 µM.

For the molecule `CCCCC(CCCC)CNc1ccc(C(=O)Nc2cccc(OP(=O)(O)O)c2)cc1CC1CCCCC1`, the IC50 worked out at 512 µM.

For the molecule `O=C(Nc1ccc2c(c1)OCO2)c1cccc(CNc2ccc(C(=O)Nc3cccc(OP(=O)(O)O)c3)cc2CC2CCCCC2)c1`, the half-inhibitory concentration (IC50) is 35.2 µM.

Take `Nc1ccc(C(=O)Nc2cccc(OP(=O)(O)O)c2)cc1CC1CCCCC1`: the half-maximal inhibitory concentration (IC50) is 330 µM.

With `O=C(Nc1cccc(Cl)c1)c1cccc(CNc2ccc(C(=O)Nc3cccc(OP(=O)(O)O)c3)cc2CC2CCCCC2)c1`, the IC50 turned out to be 3.8 µM.

For `O=C(Nc1cccc(OP(=O)(O)O)c1)c1ccc(NCc2ccc(-c3ccc(Cl)cc3)cc2)c(CC2CCCCC2)c1`, the concentration for half-maximal inhibition (IC50) is 332 µM.

As for `O=C(Nc1cccc(OP(=O)(O)O)c1)c1ccc(NCc2ccc(F)cc2)c(CC2CCCCC2)c1`, the IC50 amounted to 28.1 µM.

As for `O=C(Nc1cccc(OP(=O)(O)O)c1)c1ccc(NCc2ccc(-c3cccc(F)c3)cc2)c(CC2CCCCC2)c1`, the IC50 stood at 30 µM.

In the case of `COc1cccc(CNc2ccc(C(=O)Nc3cccc(OP(=O)(O)O)c3)cc2CC2CCCCC2)c1`, the half-maximal inhibitory concentration (IC50) was 139 µM.

Take `O=C(Nc1cccc(OP(=O)(O)O)c1)c1ccc(NC(=O)c2cccc(CNc3cccc(Cl)c3)c2)c(CC2CCCCC2)c1`: the concentration for half-maximal inhibition (IC50) came to 7.2 µM.

In the case of `O=C(Nc1cccc(Cl)c1)c1ccc(CNc2ccc(C(=O)Nc3cccc(OP(=O)(O)O)c3)cc2CC2CCCCC2)cc1`, the half-inhibitory concentration (IC50) came out at 11.1 µM.

Take `O=C(Nc1cccc(OP(=O)(O)O)c1)c1ccc(NCc2ccc3ccccc3c2)c(CC2CCCCC2)c1`: the IC50 was determined as 274 µM.

As for `O=C(NCCc1ccc(OP(=O)(O)O)cc1)c1ccc(NC(=O)c2ccc(F)cc2)c(CC2CCCCC2)c1`, the IC50 was 36 µM.

As for `O=C(Nc1cccc(F)c1)c1cccc(CNc2ccc(C(=O)Nc3cccc(OP(=O)(O)O)c3)cc2CC2CCCCC2)c1`, the IC50 turned out to be 20.8 µM.

For the molecule `O=C(Nc1cccc(OP(=O)(O)O)c1)c1ccc(NCc2ccc(-c3cccc(Cl)c3)cc2)c(CC2CCCCC2)c1`, the half-maximal inhibitory concentration (IC50) came out at 48 µM.

Turning to `O=C(O)c1cccc(CNc2ccccc2CC2CCCCC2)c1`, the IC50 came to 74.8 µM.

As to `O=C(Nc1cccc(OP(=O)(O)O)c1)c1ccc(NCc2cc3ccccc3o2)c(CC2CCCCC2)c1`, the 50% inhibitory concentration (IC50) turned out to be 21.4 µM.

For the molecule `O=C(Nc1cccc(OP(=O)(O)O)c1)c1ccc(NCc2ccc(F)cc2)c(Cc2ccccc2)c1`, the IC50 stood at 63 µM.

Turning to `O=C(Nc1cccc(OP(=O)(O)O)c1)c1ccc(NCc2ccc(F)cc2)cc1`, the IC50 is 683 µM.

In the case of `O=C(Nc1cccc(OP(=O)(O)O)c1)c1ccc(NCCCc2ccccc2)c(CC2CCCCC2)c1`, the 50% inhibitory concentration (IC50) came out at 105 µM.

With `O=C(Nc1ccc(OP(=O)(O)O)cc1)c1ccc(NCc2ccc(F)cc2)c(CC2CCCCC2)c1`, the IC50 was 29 µM.

As to `O=C(Nc1cccc(OP(=O)(O)O)c1)c1ccc(NCc2cccc(F)c2)c(CC2CCCCC2)c1`, the half-maximal inhibitory concentration (IC50) turned out to be 28.5 µM.

The next experiment has as its target T2, Protein phosphatase 1D (Homo sapiens) (UniProt O15297).
T2 sequence (whole entry): T1 sequence (O15297 whole entry)
As to the kind of experiment: Inhibition of recombinant human Wip1 (1 to 420 residues) using human ATM phosphopeptide (AFEEG-pS-QSTTIGY) as substrate at 100 uM incubated for 7 mins by Bio-mol green assay. The essentials: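 Purified recombinant Wip1 (1–420) incubated with compound and 100 μM ATM phosphopeptide for 7 min at 30 °C. Buffer: 50 mM Tris·HCl pH 7.5, EGTA, DTT, CHAPS, 0.1 mg/mL BSA, 30 mM MgCl₂. Phosphate measured by Biomol Green against a standard curve and normalized to no-inhibitor (100%) and no-enzyme (0%). Dose-response used 9–10 points, each in triplicate. IC50 from logistic fit (standard, or variable-slope giving a Hill coefficient).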
On to `O=C(NCCCO)C1CCCCC1`, for which the inhibition entry is “inactive”.

With `O=C(CC1CCCCC1)NCCCO`, the inhibition result was “inactive”.

Take `Nc1ccccc1CC1CCCCC1`: the inhibition entry was “inactive”.

In a further experiment the target is T2, Protein phosphatase 1D (Homo sapiens). As to the kind of experiment: Inhibition of recombinant human Wip1 (1 to 420 residues) using human ATM phosphopeptide (AFEEG-pS-QSTTIGY) as substrate at 100 uM incubated for 7 mins by Bio-mol green assay relative to control. The essentials: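 Recombinant Wip1 (1–420) with 100 μM ATM phosphopeptide in 50 mM Tris·HCl pH 7.5 buffer with 30 mM MgCl₂, 7 min at 30 °C. Compound given at a single 100 μM concentration. Released phosphate quantified by Biomol Green with a phosphate standard curve. Percent inhibition taken from activity normalized to no-inhibitor (100%) and no-enzyme (0%) controls.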
Turning to `O=C(O)c1cccc(CNc2ccccc2CCC2CCCCC2)c1`, the inhibition was 88%.

In the case of `O=C(CCCCC1CCCCC1)NCCCO`, the inhibition turned out to be 4%.

Regarding `Nc1ccccc1CCC1CCCCC1`, the inhibition came to 3%.

Consider `O=C(CCCC1CCCCC1)NCCCO`, for which the inhibition is 1%.

In another experiment the target is T3, Protein phosphatase 1A (Homo sapiens) (UniProt P35813).
T3 sequence (whole entry): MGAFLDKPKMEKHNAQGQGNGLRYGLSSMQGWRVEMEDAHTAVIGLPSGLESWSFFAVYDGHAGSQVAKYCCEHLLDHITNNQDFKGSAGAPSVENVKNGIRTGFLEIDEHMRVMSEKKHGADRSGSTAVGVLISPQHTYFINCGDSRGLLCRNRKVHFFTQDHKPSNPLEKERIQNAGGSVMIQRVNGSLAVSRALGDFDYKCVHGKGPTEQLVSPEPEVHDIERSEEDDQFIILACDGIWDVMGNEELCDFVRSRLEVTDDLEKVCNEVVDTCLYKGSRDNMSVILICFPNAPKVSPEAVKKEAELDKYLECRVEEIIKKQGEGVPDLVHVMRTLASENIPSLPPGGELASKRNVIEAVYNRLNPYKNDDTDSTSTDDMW
As to the kind of experiment: Inhibition of PPM1A (unknown origin) using human p38alpha phosphopeptide as substrate upto 100 uM incubated for 7 mins by Biomol green assay. In short, it runs like this:
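Substrate: 100 μM p38α (175–185, 180pT) phosphopeptide, mixed with compound or DMSO, then 8 nM PPM1A added. Buffer: 50 mM Tris·HCl pH 7.5, 0.1 mM EGTA, 1 mM DTT, 1 mM CHAPS, 0.1 mg/mL BSA, 30 mM MgCl₂. Incubation: 7 min at 30 °C. Stopped with Biomol Green, 20 min colour development at room temperature. Released phosphate read at 620 nm against a phosphate standard curve. Compounds tested up to 100 μM.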
With `O=C(Nc1cccc(Cl)c1)c1cccc(C(=O)Nc2ccc(C(=O)Nc3cccc(OP(=O)(O)O)c3)cc2CC2CCCCC2)c1`, the inhibition entry is “inactive”.

Take `O=C(Nc1cccc(Cl)c1)c1cccc(CNc2ccc(C(=O)Nc3cccc(OP(=O)(O)O)c3)cc2CC2CCCCC2)c1`: the inhibition entry was “inactive”.

On to `O=C(Nc1cccc(OP(=O)(O)O)c1)c1ccc(NC(=O)c2cccc(CNc3cccc(Cl)c3)c2)c(CC2CCCCC2)c1`, for which the inhibition entry is “inactive”.
